Results taken from ChEMBL document CHEMBL1125199, “Comparison of azabicyclic esters and oxadiazoles as ligands for the muscarinic receptor” (J Med Chem, 1991).

Key:
[1] = target: Muscarinic acetylcholine receptor; assay: The compound was tested in vitro for central muscarinic acetylcholine receptor affinity to displace [3H]quinuclidinyl benzilate from rat cerebral cortex; Value ranges from 15000-45000; type: tissue-based
[2] = target: Muscarinic acetylcholine receptor; assay: The compound was tested in vitro for central muscarinic acetylcholine receptor affinity to displace [3H]oxotremorine-M from rat cerebral cortex; Value ranges from 73-120; type: tissue-based
[3] = target: T1, Muscarinic acetylcholine receptor (Rattus norvegicus) (UniProt P08482+P08483+P08485+P08911+P10980); assay: Relative binding of QNB and OXO-M to muscarininc receptors (ratio of IC50); type: protein assay
Outline: (§1)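 Ratio of IC50 for [3H]QNB displacement to IC50 for [3H]OXO-M displacement in rat cerebral cortex membranes. [3H]QNB at 0.27 nM; [3H]OXO-M at 2 nM with 2 mM MgCl2. Both incubated at 37 °C for 30 min in 50 mM Tris pH 7.7.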

[4] = target: Muscarinic acetylcholine receptor; assay: The compound was tested in vitro for central muscarinic acetylcholine receptor affinity to displace [3H]quinuclidinyl benzilate from rat cerebral cortex; Value ranges from 1300-2300; type: tissue-based
[5] = target: Muscarinic acetylcholine receptor; assay: The compound was tested for muscarinic acetylcholine receptor affinity to displace [3H]oxotremorine-M from rat cerebral cortex; Value ranges from 250-280; type: tissue-based
[6] = target: Muscarinic acetylcholine receptor; assay: The compound was tested in vitro for central muscarinic acetylcholine receptor affinity to displace [3H]oxotremorine-M from rat cerebral cortex; Value ranges from 950-1000; type: tissue-based
[7] = target: Muscarinic acetylcholine receptor; assay: The compound was tested in vitro for central muscarinic acetylcholine receptor affinity to displace [3H]quinuclidinyl benzilate from rat cerebral cortex; Value ranges from 15000-25000; type: tissue-based
[8] = target: T1, Muscarinic acetylcholine receptor (Rattus norvegicus); assay: It is the ratio of IC50 (QNB) to that of IC50 (OXO-M); type: protein assay; outline: as §1
[9] = target: Muscarinic acetylcholine receptor; assay: The compound was tested in vitro for central muscarinic acetylcholine receptor affinity to displace [3H]oxotremorine-M from rat cerebral cortex; Value ranges from 93-190; type: tissue-based
[10] = target: Muscarinic acetylcholine receptor; assay: The compound was tested in vitro for central muscarinic acetylcholine receptor affinity to displace [3H]quinuclidinyl benzilate from rat cerebral cortex; Value ranges from 14000-38000; type: tissue-based
Mus musculus [11] = assay: Dose administered perorally which causes a fall of 3 degrees C in mean rectal temperature in group of 5 mice; type: functional
Outline: (§2)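 Male CDI mice, 25–32 g, housed singly; rectal temperature read by thermocouple probe at 2.5 cm depth, three baseline readings at 20–30 min intervals, then every 15 min after dosing. ED3 read graphically as the dose giving a 3 °C fall in mean rectal temperature, groups of five; 95% confidence intervals given.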

Mus musculus [12] = assay: Dose administered subcutaneously which causes a fall of 3 degrees C in mean rectal temperature in group of 5 mice; type: functional; outline: as §2
[13] = target: Muscarinic acetylcholine receptor; assay: The compound was tested in vitro for central muscarinic acetylcholine receptor affinity to displace [3H]oxotremorine-M from rat cerebral cortex; Value ranges from 190-280; type: tissue-based
[14] = target: Muscarinic acetylcholine receptor; assay: The compound was tested in vitro for central muscarinic acetylcholine receptor affinity to displace [3H]quinuclidinyl benzilate from rat cerebral cortex; Value ranges from 44000-60000; type: tissue-based
[15] = target: Muscarinic acetylcholine receptor; assay: The compound was tested in vitro for central muscarinic acetylcholine receptor affinity to displace [3H]oxotremorine-M from rat cerebral cortex; Value ranges from 75-80; type: tissue-based
[16] = target: Muscarinic acetylcholine receptor; assay: The compound was tested in vitro for central muscarinic acetylcholine receptor affinity to displace [3H]quinuclidinyl benzilate from rat cerebral cortex; Value ranges from 11000-14000; type: tissue-based
[17] = target: Muscarinic acetylcholine receptor; assay: The compound was tested in vitro for central muscarinic acetylcholine receptor affinity to displace [3H]oxotremorine-M from rat cerebral cortex; Value ranges from 41-48; type: tissue-based
[18] = target: Muscarinic acetylcholine receptor; assay: The compound was tested in vitro for central muscarinic acetylcholine receptor affinity to displace [3H]quinuclidinyl benzilate from rat cerebral cortex; Value ranges from 2300-2600; type: tissue-based
[19] = target: Muscarinic acetylcholine receptor; assay: The compound was tested in vitro for central muscarinic acetylcholine receptor affinity to displace [3H]oxotremorine-M from rat cerebral cortex; Value ranges from 650-1900; type: tissue-based
[20] = target: Muscarinic acetylcholine receptor; assay: The compound was tested in vitro for central muscarinic acetylcholine receptor affinity to displace [3H]quinuclidinyl benzilate from rat cerebral cortex; Value ranges from 8000-17000; type: tissue-based
[21] = target: Muscarinic acetylcholine receptor; assay: The compound was tested in vitro for central muscarinic acetylcholine receptor affinity to displace [3H]quinuclidinyl benzilate from rat cerebral cortex; Value ranges from 16000-36000; type: tissue-based
[22] = target: Muscarinic acetylcholine receptor; assay: The compound was tested in vitro for central muscarinic acetylcholine receptor affinity to displace [3H]oxotremorine-M from rat cerebral cortex; Value ranges from 440-600; type: tissue-based
[23] = target: Muscarinic acetylcholine receptor; assay: The compound was tested in vitro for central muscarinic acetylcholine receptor affinity to displace [3H]oxotremorine-M from rat cerebral cortex; Value ranges from 93-280; type: tissue-based
[24] = target: Muscarinic acetylcholine receptor; assay: The compound was tested in vitro for central muscarinic acetylcholine receptor affinity to displace [3H]quinuclidinyl benzilate from rat cerebral cortex; Value ranges from 48000-100000; type: tissue-based
[25] = target: Muscarinic acetylcholine receptor; assay: The compound was tested in vitro for central muscarinic acetylcholine receptor affinity to displace [3H]oxotremorine-M from rat cerebral cortex; Value ranges from 14-27; type: tissue-based
[26] = target: Muscarinic acetylcholine receptor; assay: The compound was tested in vitro for central muscarinic acetylcholine receptor affinity to displace [3H]quinuclidinyl benzilate from rat cerebral cortex; Value ranges from 6200-6700; type: tissue-based
[27] = target: Muscarinic acetylcholine receptor; assay: The compound was tested in vitro for central muscarinic acetylcholine receptor affinity to displace [3H]oxotremorine-M from rat cerebral cortex; Value ranges from 36-85; type: tissue-based
[28] = target: Muscarinic acetylcholine receptor; assay: The compound was tested in vitro for central muscarinic acetylcholine receptor affinity to displace [3H]quinuclidinyl benzilate from rat cerebral cortex; Value ranges from 29000-33000; type: tissue-based
[29] = target: Muscarinic acetylcholine receptor; assay: The compound was tested in vitro for central muscarinic acetylcholine receptor affinity to displace [3H]oxotremorine-M from rat cerebral cortex; Value ranges from 78-200; type: tissue-based
[30] = target: Muscarinic acetylcholine receptor; assay: The compound was tested in vitro for central muscarinic acetylcholine receptor affinity to displace [3H]quinuclidinyl benzilate from rat cerebral cortex; Value ranges from 23000-38000; type: tissue-based
[31] = target: Muscarinic acetylcholine receptor; assay: The compound was tested in vitro for central muscarinic acetylcholine receptor affinity to displace [3H]oxotremorine-M from rat cerebral cortex; Value ranges from 100-150; type: tissue-based
[32] = target: Muscarinic acetylcholine receptor; assay: The compound was tested in vitro for central muscarinic acetylcholine receptor affinity to displace [3H]quinuclidinyl benzilate from rat cerebral cortex; Value ranges from 3900-5800; type: tissue-based
[33] = target: Muscarinic acetylcholine receptor; assay: The compound was tested in vitro for central muscarinic acetylcholine receptor affinity to displace [3H]oxotremorine-M from rat cerebral cortex; Value ranges from 1.6-3.9; type: tissue-based
[34] = target: Muscarinic acetylcholine receptor; assay: The compound was tested in vitro for central muscarinic acetylcholine receptor affinity to displace [3H]quinuclidinyl benzilate from rat cerebral cortex; Value ranges from 930-1100; type: tissue-based
[35] = target: Muscarinic acetylcholine receptor; assay: The compound was tested in vitro for central muscarinic acetylcholine receptor affinity to displace [3H]quinuclidinyl benzilate from rat cerebral cortex; Value ranges from 1800-3000; type: tissue-based
[36] = target: Muscarinic acetylcholine receptor; assay: The compound was tested in vitro for central muscarinic acetylcholine receptor affinity to displace [3H]oxotremorine-M from rat cerebral cortex; Value ranges from 25-31; type: tissue-based
Mus musculus [37] = assay: Dose administered subcutaneously which causes a fall of 3 degrees C in mean rectal temperature in group of 5 mice.; type: functional; outline: as §2
[38] = target: Muscarinic acetylcholine receptor; assay: The compound was tested in vitro for central Muscarinic acetylcholine receptor affinity to displace [3H]quinuclidinyl benzilate from rat cerebral cortex; Value ranges from […]; type: tissue-based
[39] = target: Muscarinic acetylcholine receptor; assay: The compound was tested in vitro for central Muscarinic acetylcholine receptor affinity to displace [3H]oxotremorine-M from rat cerebral cortex; Value ranges from 12-18; type: tissue-based
[40] = It is the ratio of IC50(QNB) to that of IC50(OXO-M); outline: as §1
[41] = target: Muscarinic acetylcholine receptor; assay: The compound was tested in vitro for central muscarinic acetylcholine receptor affinity to displace [3H]oxotremorine-M from rat cerebral cortex; Value ranges from 34-52; type: tissue-based
[42] = target: Muscarinic acetylcholine receptor; assay: The compound was tested in vitro for central muscarinic acetylcholine receptor affinity to displace [3H]quinuclidinyl benzilate from rat cerebral cortex; Value ranges from 8000-11000; type: tissue-based
[43] = target: Muscarinic acetylcholine receptor; assay: The compound was tested in vitro for central muscarinic acetylcholine receptor affinity to displace [3H]oxotremorine-M from rat cerebral cortex; Value ranges from 1000-1900; type: tissue-based
[44] = target: Muscarinic acetylcholine receptor; assay: The compound was tested in vitro for central muscarinic acetylcholine receptor affinity to displace [3H]quinuclidinyl benzilate from rat cerebral cortex; Value ranges from 60000-65000; type: tissue-based
[45] = target: Muscarinic acetylcholine receptor; assay: The compound was tested in vitro for central muscarinic acetylcholine receptor affinity to displace [3H]oxotremorine-M from rat cerebral cortex; Value ranges from 200-340; type: tissue-based
[46] = target: Muscarinic acetylcholine receptor; assay: The compound was tested in vitro for central muscarinic acetylcholine receptor affinity to displace [3H]quinuclidinyl benzilate from rat cerebral cortex; Value ranges from 2800-6300; type: tissue-based
[47] = target: Muscarinic acetylcholine receptor; assay: The compound was tested in vitro for central muscarinic acetylcholine receptor affinity to displace [3H]quinuclidinyl benzilate from rat cerebral cortex; Value ranges from 1700-2000; type: tissue-based
[48] = target: Muscarinic acetylcholine receptor; assay: The compound was tested in vitro for central muscarinic acetylcholine receptor affinity to displace [3H]oxotremorine-M from rat cerebral cortex; Value ranges from 6-29; type: tissue-based

Cc1nc([C@@H]2CN3CC[C@@H]2C3)no1
IC50 [1]: 27000 nM
IC50 [2]: 92 nM
Ratio [3]: 290

Cc1noc([C@@H]2C[C@H]3CCCN(C3)C2)n1
IC50 [4]: 1730 nM
IC50 [5]: 260 nM
Ratio [3]: 7

Cc1nnc(C2CN3CCC2CC3)o1 (stereo unspecified)
IC50 [6]: 980 nM
IC50 [7]: 19000 nM
Ratio [8]: 20

Cc1noc(C23CCN(CC2)C3)n1
IC50 [9]: 130 nM
IC50 [10]: 23000 nM
Ratio [3]: 170

COC(=O)[C@@H]1CN2CC[C@@H]1C2
ED3 (Mus musculus [11]): >10 mg/kg
ED3 (Mus musculus [12]): 0.41 mg/kg
IC50 [13]: 230 nM
IC50 [14]: 51000 nM
Ratio [3]: 220

COC(=O)[C@@H]1C[C@H]2CCN(C2)C1
IC50 [15]: 77 nM
IC50 [16]: 12000 nM
Ratio [3]: 160

Cc1noc([C@@H]2CN3CCC[C@@H]2C3)n1
IC50 [17]: 44 nM
Ratio [3]: 55
IC50 [18]: 2400 nM

Cc1nc(C2CN3CCC2CC3)no1 (stereo unspecified)
IC50 [19]: 1100 nM
IC50 [20]: 12000 nM
Ratio [8]: 10

COC(=O)C1CN2CCC1CC2 (stereo unspecified)
IC50 [21]: 25000 nM
IC50 [22]: 520 nM
Ratio [3]: 49

Cc1nnc(C23CCN(CC2)C3)o1
IC50 [23]: 180 nM
IC50 [24]: 70000 nM
Ratio [8]: 380

COC(=O)C12CCCN(CC1)C2 (stereo unspecified)
ED3 (Mus musculus [11]): >0.3 mg/kg
ED3 (Mus musculus [12]): 0.078 mg/kg
IC50 [25]: 19 nM
IC50 [26]: 6400 nM
Ratio [3]: 340

COC(=O)C12CCN(CC1)C2
IC50 [27]: 48 nM
Ratio [8]: 650
IC50 [28]: 31000 nM

Cc1nnc([C@@H]2CN3CC[C@@H]2C3)o1
IC50 [29]: 120 nM
Ratio [8]: 240
IC50 [30]: 29000 nM

COC(=O)[C@@H]1C[C@H]2CCCN(C2)C1
IC50 [31]: 130 nM
Ratio [3]: 37
IC50 [32]: 4800 nM

Cc1noc([C@@H]2CN3CC[C@@H]2C3)n1
ED3 (Mus musculus [11]): 0.0011 mg/kg
ED3 (Mus musculus [12]): 0.0005 mg/kg
IC50 [33]: 2.8 nM
IC50 [34]: 1000 nM
Ratio [3]: 360

Cc1noc([C@@H]2C[C@H]3CCN(C3)C2)n1
IC50 [35]: 2400 nM
IC50 [36]: 28 nM
Ratio [3]: 84

Cc1noc(C23CCCN(CC2)C3)n1 (stereo unspecified)
ED3 (Mus musculus [11]): 0.018 mg/kg
ED3 (Mus musculus [37]): 0.0029 mg/kg
IC50 [38]: 3500 nM
IC50 [39]: 15 nM
Ratio [40]: 230

Cc1nnc(C23CCCN(CC2)C3)o1 (stereo unspecified)
IC50 [41]: 42 nM
IC50 [42]: 9400 nM
Ratio [8]: 220

COC(=O)[C@@H]1C[N@@]2CCC[C@@H]1C2
IC50 [43]: 1400 nM
IC50 [44]: 62000 nM
Ratio [8]: 46

Cc1nc(C23CCCN(CC2)C3)no1 (stereo unspecified)
IC50 [45]: 260 nM
IC50 [46]: 4200 nM
Ratio [8]: 16

Cc1noc(C2CN3CCC2CC3)n1 (stereo unspecified)
IC50 [47]: 1800 nM
IC50 [48]: 14 nM
Ratio [3]: 130
